Key:
Assay type in all cases: functional
HT-29 = test: Cytotoxicity against human HT-29 cells after 72 hrs by SRB assay; settings: HT-29, 72 h
Method in brief: (§1)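 Cells kept in RPMI with 10% fetal calf serum, 2 mM L-glutamine, 100 U/mL penicillin/streptomycin, 37 °C, 5% CO2. Triplicate cultures exposed 72 h to 10 concentrations, 10 to 0.0026 µg/mL. Fixed in 1% glutaraldehyde 15 min, stained with 0.4% SRB 30 min at room temperature, extracted in 10 mM trizma base, absorbance read at 490 nm. GI50 from NCI algorithm, corrected for starting cell count. Doxorubicin positive control, DMSO vehicle.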

MDA-MB-231 = test: Cytotoxicity against human MDA-MB-231 cells after 72 hrs by SRB assay; settings: MDA-MB-231, 72 h; for CC50: read-out: LC50 (the source's name); method in brief: as §1
A549 = test: Cytotoxicity against human A549 cells after 72 hrs by SRB assay; settings: A549, 72 h; method in brief: as §1

SMILES | GI50 (HT-29) [µM] | TGI (HT-29) [µM] | GI50 (MDA-MB-231) [µM] | TGI (MDA-MB-231) [µM] | CC50 (MDA-MB-231) [µM] | GI50 (A549) [µM] | TGI (A549) [µM] | LC50 (concentration killing 50% of starting cells) (HT-29) [µM] | LC50 (A549) [µM]
COc1cccc2c1C(=O)c1c(O)c3c(c(O)c1C2=O)C[C@@](O)(C(=O)CO)C[C@@H]3O[C@H]1C[C@H](N)[C@H](O)[C@H](C)O1 [DOXORUBICIN] | 0.066 | 0.4 | 0.038 | 0.31 | 2.41 | 0.062 | 0.26 |  | 
O=C(O)C[C@@H]1CC[C@@H]([C@H]2CC[C@H](CCCCCCC3\C=C/C=C\C=C/C3)O2)OO1 (stereo not given in full) [STOLONOXIDE F] | 2.72 | 3.21 | 4.7 | 5.44 | 6.18 | 5.44 | 5.93 | 3.71 | 6.67
O=C(O)C[C@@H]1CC[C@@H]([C@@H]2CC[C@@H](CCCCCCC3\C=C/C=C\C=C/C3)O2)OO1 (stereo not given in full) [STOLONOXIDE E] | 3.96 | 5.19 | 4.94 | 5.44 | 6.18 | 7.91 | 8.16 | 6.67 | 8.65

Source: ChEMBL document CHEMBL1154838, “Stolonoxides E and F, cytotoxic metabolites from the marine ascidian Stolonica socialis” (2010)
